Source: ChEMBL document CHEMBL1240420, “Synthesis and biological evaluation of cinnamido linked pyrrolo[2,1-c][1,4]benzodiazepines as antimitotic agents” (Eur J Med Chem, 2010)
Structures can show the parent of a compound that is named as a salt. Calls of active or inactive are those of the source. The calls are words filed in the database; no cut-off is given here.

Key:
[1] = tested on: A2780; test: Cytotoxicity against human A2780 cells after 48 hrs by SRB assay; format: functional; conditions: A2780, 48 h
How it was run: (§1)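 Cells were grown in RPMI 1640 with 10% FBS and 2 mM L-glutamine, plated 24 h before dosing, then given continuous 48 h exposure at 0.1, 1, 10 and 100 µM in triplicate wells. Cells were fixed with cold TCA (10% final, 60 min, 4 °C), stained with 0.4% SRB in 1% acetic acid for 20 min, eluted with 10 mM Tris base, and read at 540/690 nm. GI50 was taken from [(Ti−Tz)/(C−Tz)]×100 = 50; three determinations were averaged.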

[2] = tested on: KB; test: Cytotoxicity against human KB cells after 48 hrs by SRB assay; format: functional; how it was run: as §1
[3] = tested on: PC-3; test: Cytotoxicity against human PC3 cells after 48 hrs by SRB assay; format: functional; conditions: PC-3, 48 h; how it was run: as §1
[4] = Cytotoxicity against human GURAV cells after 48 hrs by SRB assay; format: functional; how it was run: as §1
[5] = tested on: SiHa; test: Cytotoxicity against human SiHa cells after 48 hrs by SRB assay; format: functional
How it was run: (§2)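 Cells grown in RPMI 1640 with 10% FBS and 2 mM L-glutamine, plated and left 24 h at 37 °C/5% CO2, then exposed continuously for 48 h to 0.1, 1, 10 and 100 µM in triplicate wells. Fixed with cold TCA (10% final), stained with 0.4% SRB, eluted with 10 mM Tris base, read at 540 nm (690 nm reference). GI50 from [(Ti−Tz)/(C−Tz)]×100 = 50; mean of three determinations.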

[6] = tested on: COLO 205; test: Cytotoxicity against human COLO205 cells after 48 hrs by SRB assay; format: functional; conditions: COLO 205, 48 h; how it was run: as §1
[7] = tested on: MCF7; test: Cytotoxicity against human MCF7 cells after 48 hrs by SRB assay; format: functional; conditions: MCF7, 48 h; how it was run: as §1
[8] = tested on: HOP-62; test: Cytotoxicity against human HOP62 cells after 48 hrs by SRB assay; format: functional; conditions: HOP-62, 48 h; how it was run: as §1
[9] = tested on: A549; test: Cytotoxicity against human A549 cells after 48 hrs by SRB assay; format: functional; conditions: A549, 48 h; how it was run: as §1
[10] = tested on: ZR-75-1; test: Cytotoxicity against human ZR-75-1 cells after 48 hrs by SRB assay; format: functional; conditions: ZR-75-1, 48 h; how it was run: as §2
[11] = Cytotoxicity against human DWD cells after 48 hrs by SRB assay; format: functional; how it was run: as §1
[12] = species on record: Bos taurus; test: Inhibition of bovine tubulin at 2.5 uM after 3 hrs relative to control
[13] = tested on: MCF7; test: Induction of apoptosis in human MCF7 cells assessed as nuclear condensation at 2 uM after 48 hrs by fluorescence microscopy; format: functional, cell-based
How it was run: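 MCF7 cells on cover slips in 6-well plates treated 48 h at 1–3 µM. Nocodazole and podophyllotoxin (1 µM) served as controls. Fixed in 3% paraformaldehyde/0.02% glutaraldehyde, stained with Hoechst (5 µM, 30 min), washed in PBS and imaged by fluorescence microscopy with DAPI filters. Five fields of view examined.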

[14] = Inhibition of bovine tubulin after 3 hrs; parameters: species or system Bos taurus
How it was run: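 Bovine brain tubulin purified by three polymerization/depolymerization cycles. A340 read every 2 min for 3 h at 37 °C, nocodazole as control. IC50 taken as the concentration halving assembly versus control.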

[15] = biological target: Tubulin (Homo sapiens) (UniProt P68371+Q9H4B7+P0DPH7+P68366+Q13509+Q71U36+P04350+Q3ZCM7+P07437+P68363+Q9BQE3+Q6PEY2+Q13885+Q9BVA1+Q9BUF5); test: Inhibition of tubulin polymerization in human MCF7 cells at 2.5 uM by immunohistochemistry; format: cell-based
How it was run: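 MCF7 cells on glass cover slips exposed 48 h to 2.5 µM. Fixed with 3% paraformaldehyde/0.02% glutaraldehyde, permeabilized in −20 °C methanol, blocked with 1% BSA. Stained with mouse monoclonal anti-tubulin plus FITC secondary, then confocal imaging of microtubule network integrity. Nocodazole and taxol (2.5 µM) run as controls; untreated cells as baseline.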

[16] = tested on: MCF7; test: Cell cycle arrest in human MCF7 cells assessed as accumulation at G2/M phase after 48 hrs using FITC/propidium iodide staining by flow cytometry; format: functional, cell-based
How it was run: (§3)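 MCF7 cells in 6-well plates were exposed for 48 h, harvested with trypsin–EDTA, and fixed in ice-cold 70% ethanol at 4 °C for 30 min. They were then stained with a propidium iodide solution containing trisodium citrate and Triton X-100 for 30 min in the dark. DNA content was read by flow cytometry on 20,000 events, and cells were scored by cell-cycle phase from histograms.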

[17] = tested on: MCF7; test: Cell cycle arrest in human MCF7 cells assessed as accumulation at G0 phase after 48 hrs using FITC/propidium iodide staining by flow cytometry; format: functional, cell-based; how it was run: as §3

Row | inhibition [12] [%] | IC50 [14] [nM] | inhibition [15] | Structure (SMILES) | GI50 [1] [nM] | GI50 [2] [nM] | GI50 [3] [nM] | GI50 [4] [nM] | GI50 [5] [nM] | GI50 [6] [nM] | GI50 [7] [nM] | GI50 [8] [nM] | GI50 [9] [nM] | GI50 [10] [nM] | GI50 [11] [nM] | Activity [13] | Activity [16] | Activity [17]
1 | – | – | – | COc1cc2c(cc1O)N=C[C@@H]1CCCN1C2=O | 140 | 170 | 200 | 160 | 170 | 110 | 170 | 150 | 160 | – | – | – | – | –
2 | – | – | – | COc1cc(/C=C/C(=O)N2CCN(C(=O)c3cc(OC)c(OC)c(OC)c3)CC2)ccc1OCCCCOc1cc2c(cc1OC)C(=O)N1CCC[C@H]1C=N2 | 150 | 150 | < 100 | 110 | 170 | < 100 | 140 | 170 | 120 | 150 | 110 | – | – | –
3 | – | – | – | COc1cc(/C=C/C(=O)N2CCN(C(=O)/C=C/c3ccc(OCCCCCOc4cc5c(cc4OC)C(=O)N4CCC[C@H]4C=N5)c(OC)c3)CC2)ccc1OCCCCCOc1cc2c(cc1OC)C(=O)N1CCC[C@H]1C=N2 | 160 | 2000 | < 100 | 2300 | 2000 | < 100 | 1000 | 180 | 110 | < 100 | < 100 | – | – | –
4 | – | – | – | COc1cc(/C=C/C(=O)N2CCN(C(=O)/C=C/c3ccc(OCCCCCCOc4cc5c(cc4OC)C(=O)N4CCC[C@H]4C=N5)c(OC)c3)CC2)ccc1OCCCCCCOc1cc2c(cc1OC)C(=O)N1CCC[C@H]1C=N2 | < 100 | < 100 | 150 | < 100 | < 100 | < 100 | 1900 | < 100 | 150 | 210 | < 100 | – | – | –
5 | 40 | 16400 | Active | COc1cc(/C=C/C(=O)N2CCOCC2)ccc1OCCCCOc1cc2c(cc1OC)C(=O)N1CCC[C@H]1C=N2 | 120 | 130 | 140 | 130 | 140 | 120 | 140 | 160 | 110 | 150 | < 100 | Active | Active | Active
6 | – | – | – | COc1cccc2c1C(=O)c1c(O)c3c(c(O)c1C2=O)C[C@@](O)(C(=O)CO)C[C@@H]3O[C@H]1C[C@H](N)[C@H](O)[C@H](C)O1 [DOXORUBICIN HYDROCHLORIDE] | < 100 | 130 | 160 | 140 | 150 | 130 | < 100 | 120 | < 100 | 120 | 120 | – | – | –
7 | – | – | – | COc1cc(/C=C/C(=O)N2CCN(C(=O)c3cc(OC)c(OC)c(OC)c3)CC2)ccc1OCCCCCCOc1cc2c(cc1OC)C(=O)N1CCC[C@H]1C=N2 | 180 | 1900 | 1900 | 1900 | 2500 | 2100 | 180 | 2600 | 160 | 210 | 170 | – | – | –
8 | – | – | – | COc1cc(/C=C/C(=O)N2CCOCC2)ccc1OCCCOc1cc2c(cc1OC)C(=O)N1CCC[C@H]1C=N2 | < 100 | < 100 | 130 | 100 | 120 | 100 | < 100 | 140 | < 100 | 120 | < 100 | – | – | –
9 | – | – | – | COc1cc(/C=C/C(=O)N2CCN(C(=O)/C=C/c3ccc(OCCCOc4cc5c(cc4OC)C(=O)N4CCC[C@H]4C=N5)c(OC)c3)CC2)ccc1OCCCOc1cc2c(cc1OC)C(=O)N1CCC[C@H]1C=N2 | 120 | 140 | 150 | 140 | 160 | < 100 | < 100 | 150 | < 100 | < 100 | < 100 | – | – | –
10 | – | – | – | COc1cc(/C=C/C(=O)N2CCOCC2)ccc1OCCCCCCOc1cc2c(cc1OC)C(=O)N1CCC[C@H]1C=N2 | < 100 | < 100 | 170 | < 100 | < 100 | 150 | 150 | < 100 | < 100 | 140 | 150 | – | – | –
11 | – | – | – | COc1cc(/C=C/C(=O)N2CCN(C(=O)c3cc(OC)c(OC)c(OC)c3)CC2)ccc1OCCCCCOc1cc2c(cc1OC)C(=O)N1CCC[C@H]1C=N2 | 110 | 120 | 140 | 130 | 140 | < 100 | 130 | 150 | 110 | 140 | < 100 | – | – | –
12 | – | – | – | COc1cc(/C=C/C(=O)N2CCOCC2)ccc1OCCCCCOc1cc2c(cc1OC)C(=O)N1CCC[C@H]1C=N2 | 140 | 150 | < 100 | 160 | 170 | < 100 | < 100 | 170 | < 100 | < 100 | < 100 | – | – | –
13 | 40 | 27900 | Active | COc1cc(/C=C/C(=O)N2CCN(C(=O)/C=C/c3ccc(OCCCCOc4cc5c(cc4OC)C(=O)N4CCC[C@H]4C=N5)c(OC)c3)CC2)ccc1OCCCCOc1cc2c(cc1OC)C(=O)N1CCC[C@H]1C=N2 | < 100 | < 100 | 160 | < 100 | < 100 | 150 | 150 | < 100 | < 100 | 150 | 120 | Active | Active | Active
